Measured values: ChEMBL document CHEMBL4513216, “Probing the Open Global Health Chemical Diversity Library for Multistage-Active Starting Points for Next-Generation Antimalarials” (ACS Infect Dis, 2020)

Assay: Toxicity liver stage against HepG2, at 10uM
Format: cell-based
Set-up: test concentration 10 uM, cell line HepG2-A16-CD81EGFP
Settings: human, HepG2-A16-CD81EGFP cells; read-out: INHIBITION
Procedure, shortened: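 Uninfected HepG2-A16-CD81EGFP cells, 3 × 10^3 per well, 1536-well, plated on prespotted compound at 10 μM final, parasite-free screening media added to match infected plates; puromycin 10 μM positive, DMSO 0.5% negative; run in parallel with 48 h PbLuc assay at 37 °C, 5% CO2; viability by CellTiter-Glo luminescence, normalized to controls.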

SMILES | cytotoxicity at 10 µM [%]
CC(C)CCN1CC[C@H](c2nnc(Cc3c[nH]c4ccccc34)o2)C1 | 0.167
O=C(NC1CCS(=O)(=O)C1)c1cn(C2CC2)c(=O)c2ccccc12 (stereo not given) | -5.65
Cc1cncc(Oc2ccc(CO)cc2)n1 | 5.81
O=S(=O)(c1ccccc1)N1C[C@@H]2COC[C@]2(COCC2CC2)C1 | 10.2
CC(C)CNC(=O)N1CCOC2(CCNCC2)C1 | 9.28
CS(=O)(=O)NCC1OCCc2cn(CC3CC3)nc21 (stereo not given) | 8.19
c1ccc(CN2CCOC3(CCCN(c4nccs4)C3)C2)cc1 (stereo not given) | 13.7
Cn1ncc2c1C(COCC1CC1)CN(Cc1cccnc1)C2 (stereo not given) | 11.4
Cc1c(C)n(Cc2ccncc2)c2nc3c(c(N)c12)CCCC3 | 1.4
CCc1cc(=O)n(CC(=O)N2CCCCC2)c(-c2cccc(F)c2)n1 | 11.4
Cn1cc(-c2cc(-c3cnn(C)c3)n(CC(=O)NC3CC3)n2)cn1 | 2.94
CCn1ccc(-c2cc(C(=O)O)n3ncc(Cl)c3n2)n1 | -3.05
CN1C(=O)CC[C@@H]2N(C(=O)CCc3cccnc3)CCCC[C@@]21C | 3.82
CCOc1ccc(CN2CCC(c3nc(C)cc(C)n3)C2)cc1CO (stereo not given) | 2.75
Cc1ccc(CN2CCc3c(nc4cc(C5CC5)nn4c3O)C2)s1 | -3.69
CS(=O)(=O)N1CCCC(c2cncc(Nc3ccccn3)n2)C1 (stereo not given) | 0.609
CC(=O)N1CCCC(Cc2cncc(Br)c2)C1 (stereo not given) | -9.02
C[C@]1(O)CCN(Cc2cccnc2)C[C@@H]1Oc1cccc(F)c1 | -8.22
CCCC(=O)N1CCc2nc3cc(OC)c(OC)cc3c(=O)n2CC1 | -13.2
O=C(NC1CCCCC1)N1CCn2c(nnc2C2CCCN2)C1 (stereo not given) | 0.336
O=C1CC2(CCN(C(=O)c3ccccc3)C2)Nc2ccccc2N1 (stereo not given) | 9.98
CN1Cc2ccccc2NC(=O)C12CCNC2 (stereo not given) | 6.75

SMILES | cytotoxicity at 10 µM [%]
CCN(CC)C(=O)CSc1ncc[nH]1 | -9.94
Cc1ccc(S(=O)(=O)Nc2ccc(N3CCSCC3)c(C(=O)O)c2)s1 | 3.54
Cc1ccc(-c2nc(CC(=O)NCC3CCCOC3)cs2)o1 (stereo not given) | -48
Cc1ncc(S(=O)(=O)Nc2ccnn2C2CCCCC2)[nH]1 | -6.82
O=C(CSCc1ccccn1)NCC1CCN(C2CC2)C1 (stereo not given) | -14.8
CC(=O)Nc1ccc(CNCC(O)c2ccc(C)cc2)cc1 (stereo not given) | -0.684
Cc1cnn(C2CN(c3nc(-c4ccncc4)nc4c3CCC4)C2)c1 | -46
NC(=O)c1ccc(NC(=O)N2CCN(c3cccs3)CC2)c(F)c1 | 1.97
COCCOc1ncccc1CNC(=O)N1CCCCCC1 | -36
CN(C)CCN(Cc1cccnc1)C(=O)c1ccn(-c2ccccc2)n1 | 2.41
CCCN1CCC(N(C)CCC(=O)Nc2ccccc2SC)CC1 | 15.5
Cc1csc(CNC(=O)NCC(C)Cn2nc(C)cc2C)n1 (stereo not given) | 3.26
OC(CNCCn1cccn1)COc1ccc2ccccc2c1 (stereo not given) | -26.4
O=C(c1sccc1C1CC1)N1CCN(c2cnccn2)CC1 | -2.92
CN(C)C(=O)Cn1cc(C#N)c(=O)c2cc(Br)ccc21 | 15.7
CCc1nc2n(n1)CCCC2Nc1nc(C2CC2)ns1 (stereo not given) | 3.03
Cc1ccc(N2CCCC(N(C)Cc3noc(C4CC4)n3)C2)nn1 (stereo not given) | 1.6
CSC(C)(C)CNC(=O)NC1CCN(CC2CC2)C1 (stereo not given) | 0.811
COCc1ccc(C(=O)N(CCC#N)Cc2ccccn2)cc1 | 14
Cc1cc(C)c2c(c1)C(NCc1nnc3n1CCC3)CCCO2 (stereo not given) | -0.117
O=C(c1cccnc1-n1cncn1)N1CCN(C2CCCC2)CC1 | 8.7
CC(C)OCCOCc1cccc(NC(=O)NCC(=O)N(C)C)c1 | -5.53

SMILES | cytotoxicity at 10 µM [%]
COC(C)c1noc(CN2CCCNCC2)n1 (stereo not given) | 5.6
Cc1ccc(C2CCCN2S(=O)(=O)N(C)Cc2cnn(C)c2)o1 (stereo not given) | 15.8
COc1cccc(SCC(=O)N2CCC(N3CCCC3=O)CC2)c1 | -9.41
CC(C)CN1C(=O)C2(CCCC2)NC1c1c[nH]nc1-c1cccnc1 (stereo not given) | 7.76
Cc1cc(=O)c(C(=O)N2CCN(C)c3ccccc3C2)c[nH]1 | 3.53
Cc1ccc2c(c1)OCCCC2NCc1nccn1CC(C)C (stereo not given) | -0.77
CCc1nnnn1Cc1csc(N(C)C(C)=O)n1 | 0.63
O=C(c1ncncc1Cl)N1CCN(c2ccc(Cl)cc2)CC1 | -2.72
CCn1c(CN(C)CC(F)(F)F)nc2c(F)cccc21 | -5.35
Cc1nn(C)cc1C(=O)Nc1cccc(CN2CCC(CO)CC2)c1 | -10.2
COCCN1C(=O)CC[C@@H]2[C@@H]1CCN2S(=O)(=O)C1CC1 | -98.4
O=C(c1ccncn1)N1CCC[C@]2(C[C@@H](OCc3ccccn3)CO2)C1 | -72.9
O=C(c1cscn1)N1CC[C@H]2C[C@@H](c3ccncn3)O[C@@H]2C1 | -76.6
CC(C)c1nc(CN(C)C(=O)Cn2nc3ccccc3n2)no1 | 10.2
CCn1ncnc1CN1CCOC(Cc2cccc3ccccc23)C1 (stereo not given) | 2.53
CC(=O)N1CC2(CCN(c3ccc4ccccc4n3)CC2)CC1C(=O)O (stereo not given) | 5.33
COc1ccc2c(c1)C(C(=O)N(C)CCc1scnc1C)CC(=O)N2 (stereo not given) | -42.3
CCC[C@H]1CN(S(=O)(=O)c2cc(C)ccc2F)C[C@@H]1N | 2.33
CCc1c(C)nn(CCNC(=O)c2cnn[nH]2)c1C | -5.28
Cc1nn(C)c(C)c1NC(=O)c1cccc(CN2CCS(=O)(=O)CC2)c1 | -15.8
Cc1ccccc1C(=O)NC[C@@H]1CCN(C(=O)CN2CCCC2)C[C@H]1O | -39.8
CCc1c(C)nn(CCN2CC3(CCOC3)CCC2=O)c1C (stereo not given) | 1.94

SMILES | cytotoxicity at 10 µM [%]
O=C(Nc1ccc(-n2cccn2)cc1)N1C[C@H](O)[C@@H](N2CCOCC2)C1 | -45.9
CC(C)(C)c1ccc(-c2n[nH]c3c2CN(CC2CCOC2)CC3)cc1 (stereo not given) | -40.1
OC1(c2cn(CC3CCN(C4CCSC4)CC3)nn2)CCCC1 (stereo not given) | 0.445
CCc1cnc(N)nc1NCc1ccc(OC)c(OC)c1 | 3.48
CC(C)(C)N1CC(C(=O)N2CCN(CCc3ccccc3)CC2)CC1=O (stereo not given) | 23.4
Cc1nnc(SCc2ccccn2)s1 | -9.13
Cc1cc(C)n(CNc2nonc2C(N)=O)n1 | -13
Clc1ccccc1-c1nc(CNC2CCc3ncnn3C2)co1 (stereo not given) | -7.6
COc1ccc(C(O)CNC(=O)NCCc2csc(C)n2)cc1 (stereo not given) | -6.16
O=C(C1CCCN1Cc1nc(-c2ccco2)no1)N1CCSCC1 (stereo not given) | -5.8
CCOc1ccccc1N1CCN(C(=O)c2cc[nH]n2)CC1 | -11
Cn1cc(C2CCCN2C(=O)COCCOc2ccccc2)cn1 (stereo not given) | -16.3
Cc1cnn(CC2CN(c3nc4ccccc4o3)CCO2)c1 (stereo not given) | -16.5
CCc1noc(C(C)N2CCC(N3CCCCC3)CC2)n1 (stereo not given) | -4.8
NC(=O)C1CCCN(c2ccc(CNC(=O)c3csnn3)cc2)C1 (stereo not given) | -2.18
COC(=O)C(c1cc(F)ccc1F)N(C)C(=O)c1cnc(C)cn1 (stereo not given) | 0.111
Cc1nc(C)n(CC2CCCN(CCCc3ccccc3)C2)n1 (stereo not given) | -6.02
Nc1cc2c(nn1)CCN(C(=O)c1cccc3c1OCCO3)C2 | -8.72
O=C(NCCn1ccnc1)c1ccn(-c2cccc(F)c2)n1 | -5.28
CCN(CC1CCOC1)C(=O)Nc1ccc(N2CCCC2)nc1 (stereo not given) | -7.1
Cc1cnn(C2CCCN(C(=O)c3cn4cccnc4n3)C2)c1 (stereo not given) | -11.4
COCCOc1cccc(C(=O)N2CCCC(n3ccnc3C)C2)c1 (stereo not given) | -12

SMILES | cytotoxicity at 10 µM [%]
COc1c(C2CCCN2C(=O)c2c[nH]c3ncccc23)c(C)nn1C (stereo not given) | -6.49
COc1ccccc1OCC(=O)NS(=O)(=O)c1ccccc1Br | -9.8
Cc1cc(C[C@@H]2CCC[C@H]2NCc2ccccc2C)on1 | -5.28
Fc1cnc(N2C[C@@H](OCC3CCOCC3)[C@H]3OCCC[C@H]32)nc1 | 10.5
Cc1cc(C(=O)N2CC[C@]3(C[C@@H](OCc4ccccn4)CO3)C2)c(C)o1 | -78.7
Cc1cc(C(=O)N2CCc3ncc(CN4CCCC4)n3CC2)no1 | -108
Cc1cc(CN2C[C@@H]3COC[C@]3(CNS(C)(=O)=O)C2)no1 | -71.2
Cn1cc(CN2C[C@H]3CCN(C(=O)c4cscn4)C[C@H]3C2)cn1 | 4.12
O=C(c1ccco1)N1C[C@H]2CCCN(Cc3ccoc3)[C@H]2C1 | 0.276
CC(C)Oc1cccc(CNC(Cc2ccsc2)c2nccs2)c1 (stereo not given) | 0.732
O=C(NCC1CC1)[C@@H]1CCO[C@@H]2CCN(c3ncccn3)C[C@@H]21 | 7.64
COc1ncc(C2(O)CCN(Cc3cccc(F)c3F)CC2)c(OC)n1 | -8.33
O=C([C@H]1C[C@H]2OCC[C@H]2N(CCc2ccccc2)C1)N1CCCO1 | -72.8
O=C(c1ccc(F)cc1)N1CCN2C[C@H](Oc3cccnc3)C[C@H]2C1 | 3.77
COc1cc(CNCC(O)c2cccc(F)c2)cc2c1OCO2 (stereo not given) | -6.31
CC(C)CC(=O)N1C[C@@H]2CCN(c3ncccn3)C[C@@H]2C1 | -1.63
Cc1ncsc1CN1Cc2cn(C)nc2C(COCC2CC2)C1 (stereo not given) | -67.3
Cc1occc1C(=O)N1CCOCC2(CCN(C3CCOCC3)C2)C1 (stereo not given) | 1.47
c1cnc(N2CCCC3(CCN(CC4CC4)C3)C2)nc1 (stereo not given) | -76.9
CN(Cc1ccco1)[C@@H]1CN(Cc2nccs2)C[C@@H]2CCCO[C@@H]21 | 6.07
Cc1ccc(N2CCO[C@H]3CN(CC4CC4)C[C@H]32)nn1 | -7.93
CCN1CCC2(CC1)CC(NCc1ccncc1)c1ccccc1O2 (stereo not given) | 0.254
